# The list is not random: actives were taken first. Their share in the collection is about 2.2%.
# b-catenin transl: modulators of beta-catenin nuclear translocation, primary screen, imaging, HeLa cells, immunofluorescence, high-content; nuclear translocation activity, % at 5 µM; 190,000 compounds, 0.3% hits; AID 1665, 2009;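 active = nuclear translocation activity above 50% at 5 µM, with a well cell count of 50 or more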;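 also: per-cell ratio of nuclear to cytoplasmic median beta-catenin stain intensity; plate controls were DMSO negative control for no effect and GSK-3 inhibitor IX positive control for full effect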
#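 Signal – beta-catenin immunofluorescence imaging with DAPI · Test system – human HeLa cell line · Dosing – 5 µM primary single dose, 0.1% DMSO, 0.02–20 µM confirmation series · Measure – % activation, nuclear-to-cytoplasmic median beta-catenin signal ratio per cell · Incubation – 24 h compound exposure at 37°C, 5% CO2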
# IEC-6 cytotox: cytotoxicity in IEC-6 intestinal epithelial cells, primary screen, cytotoxicity control for KLF5 inhibitor project, cell-based, luminescence | AID 1825, 2009 | inhibition, % at 5 µM | 290,000 compounds, 0.78% hits | IEC-6 cytotoxicity, luminescence viability; in the data active = inhibition above about 22%;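 also: 0% = plate median of test compound wells and 100% = cytotoxic reference compound wells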
# MT stabilizer: microtubule stabilizers in HeLa cells, primary screen, imaging, high-content imaging; HeLa tubulin immunostaining HCS, 24 h; share of cells brighter than vehicle mean+2SD; % tubulin-high responders, % at 10 µM; 200,000 compounds, 0.83% hits; AID 2205, 2009;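 active = plate Z-score above 3 for both tubulin-high and condensed-nucleus cell shares, with cell loss under 80%, at 10 µM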;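 also: anti alpha tubulin signal scored within the nucleus-defined area of each cell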
# BaF3 parental: parental Ba/F3 cell viability inhibition, counter-screen for JAK2V617F inhibitor project, murine pro-B, CellTiter-Glo luminescence; 220,000 compounds, 1.1% hits; CellTiter-Glo ATP luminescence; inhibition, % at 5.6 µM;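 active = inhibition above a per-campaign cutoff, the mean inhibition of all tested compounds plus 3 SD, cut at about 27% in these data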;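 also: 0% = DMSO wells and 100% = JAK Inhibitor I control wells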
# Ba/F3 V617F tox: reduced viability of JAK2V617F-dependent Ba/F3 cells, primary screen, JAK2V617F inhibitor project, cell-based, Ba/F3 EpoR-JAK2V617F, luminescence | 220,000 compounds, 1.1% hits | ATP luminescence | inhibition, % at 5.6 µM | AID 1446, 2008;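 active = inhibition above the campaign mean plus 3 SD over all tested compounds, cut at about 24% in these data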;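 also: cytokine-independent growth of Ba/F3 cells driven by EpoR plus mutant JAK2; 0% = DMSO-treated cells and 100% = JAK inhibitor I control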
# APP 5UTR inh: inhibitors of APP translation via 5'UTR reporter, primary screen, APP 5'UTR luciferase, SH-SY5Y cells; SH-SY5Y APP 5'UTR-luciferase reporter, luminescence; AID 1285, 2008; 190,000 compounds, 0.82% hits; inhibition, % at 2 µM;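 active = inhibition above a set limit, derived from the sample mean plus 3 SD, cut at about 45% in these data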
# An asterisk follows results filed as active; nt = no result shown.
SMILES,b-catenin transl,IEC-6 cytotox,MT stabilizer,BaF3 parental,Ba/F3 V617F tox,APP 5UTR inh
CC(C)CNC(=O)c1coc(=O)c(Br)c1,0.0,5.2,1.5,0.4,-1.4,46.6*
CCc1nn(CC(=O)NCc2cccnc2)c(=O)c2cc3occc3n12,nt,-1.7,nt,nt,nt,nt
CCOc1ccc(S(=O)(=O)NCc2ccncc2)cc1,2.1,20.4,2.1,60.9*,65.0*,12.9
Cn1c(SCC(=O)NC2CCCC2)nnc1-c1ccccn1,nt,2.5,nt,nt,nt,nt
COc1ccc(-c2oc(NC(=O)CSc3ncn[nH]3)c(C#N)c2-c2ccc(OC)cc2)cc1,-0.4,6.2,46.8*,13.6,4.2,4.5
Brc1ccc(-c2csc3[n+]2CCCCC3)cc1,-1.2,-0.2,2.4,54.8*,54.8*,0.3
COc1ccc(NC(=O)C2CCCN(C(=O)Nc3ccc(F)cc3)C2)cc1OC (centres undefined),nt,5.1,nt,nt,nt,nt
O=C(N/N=C/c1ccc([N+](=O)[O-])o1)c1cc(-c2ccncc2)nc2ccccc12,-0.2,-5.4,20.4,3.6,-1.1,-0.1
Cc1ccc2nsnc2c1NC(=O)c1ccc(-c2cc(Cl)ccc2Cl)o1,1.9,4.6,1.9,0.9,-1.4,-12.0
Cn1c(/C=C/c2ccc([N+](=O)[O-])o2)nc2ccccc2c1=O,11.6,5.8,1.8,67.0*,87.3*,36.7
Fc1ccc(C(CCNCc2ccccn2)c2ccc(Cl)cc2)cc1 (centres undefined),nt,0.4,nt,nt,nt,nt
Cc1ccc(-n2ncc3c(SCc4ccccn4)ncnc32)c(C)c1,5.2,1.3,3.3,34.9*,11.6,-2.0
COc1ccc(NS(=O)(=O)c2cc(C(=O)N3CCN(C(C)=O)CC3)ccc2Cl)cc1,-6.0,3.2,2.0,6.7,-1.3,10.0
Cc1cc(C2=NNC(=NC3CC3)SC2)c(C)n1-c1ccccc1F,nt,6.5,2.9,4.1,-0.6,69.5*
O=C(CN1C(=O)CSc2ccc(S(=O)(=O)N3CCCCC3)cc21)NCc1ccccc1Cl,nt,0.7,nt,nt,nt,nt
COc1ccc(CCN2C(=O)CC(NNc3ccc([N+](=O)[O-])cc3)C2=O)cc1OC (centres undefined),2.8,0.4,2.2,14.1,0.4,-11.9
CN(C)c1ccc([C@@H]2[C@@H]([N+](=O)[O-])[C@H]3C=Cc4ccccc4N3[C@H]2C(=O)c2ccc(Cl)cc2)cc1,3.3,0.0,19.9,40.0*,6.8,-44.2
Cc1cccc(N2CC(O)(c3cccs3)[N+]3=C2CCCC3)c1C (centres undefined),-2.2,7.8,7.0,35.7*,24.3*,-5.3
Cc1ccc(/C=C2/SC(=S)N(CCCC(=O)Nc3ccc(O)cc3)C2=O)cc1,-1.2,4.6,2.5,-1.7,1.4,63.3*
Nc1ncnc2c1ncn2[C@H]1C[C@H](O)[C@@H](CO)O1,-6.6,4.9,1.6,9.4,0.7,-4.1
CC1CCCCC1NS(=O)(=O)c1ccc(S(=O)(=O)NCc2ccncc2)cc1 (centres undefined),4.4,11.7,1.6,46.8*,41.7*,-0.6
COc1ccccc1C(=O)Nc1cccc2cccnc12,nt,4.8,nt,nt,nt,nt
CCOC(=O)N1CCN(Cc2ccc(O)c3ncccc23)CC1,2.1,7.0,2.5,6.6,3.3,11.3
CN1/C(=C\C=Nc2ccc3ccccc3c2)C(C)(C)c2ccccc21,1.1,13.6,2.9,41.8*,47.9*,-15.1
O=C(c1cc(COc2ccc3ncccc3c2)on1)N1CCC(O)CC1,0.0,1.2,4.9,2.9,0.4,-3.9
SMILES,b-catenin transl,IEC-6 cytotox,MT stabilizer,BaF3 parental,Ba/F3 V617F tox,APP 5UTR inh
COC(=O)c1ccc(NC(=O)Cn2c(-c3nonc3N)nc3ccccc32)cc1,4.4,2.4,2.4,1.1,-4.4,12.5
COc1cc(C2=NOC(C(=O)NCc3cccs3)C2)cc(OC)c1OC (centres undefined),nt,20.7,26.8,76.8*,82.2*,nt
Cc1ccccc1NC(=O)CSC1=C(C#N)C(c2ccsc2)CC(=O)N1 (centres undefined),-3.3,0.2,25.9*,3.3,-1.2,1.0
CCc1ccccc1NC(=O)CN(C)C(=O)Cn1ncc(Cl)c(Cl)c1=O,19.5,9.1,5.6,2.7,3.2,97.0*
O=C(NC(=S)Nc1cccc(Cl)c1N1CCCCC1)c1ccc2c(c1)OCCO2,85.9*,-1.0,29.0*,4.7,-0.6,12.2
Cn1c(/C=C/c2ccccc2)nc2ccccc2c1=O,nt,3.3,nt,nt,nt,nt
CC(=O)Nc1cc(Cl)ccc1OS(=O)(=O)c1ccc(C)cc1,0.4,-3.6,4.6,6.8,2.6,-19.6
OC(CNCc1ccc(-c2ccccc2)cc1)c1ccccc1 (centres undefined),67.9*,1.9,3.4,8.1,3.6,-4.0
COc1ccc(C2=NOC(C(=O)NCc3ccc(F)cc3)C2)cc1 (centres undefined),65.4*,6.3,6.3,3.9,-3.3,2.5
COC(=O)c1ccc(CO/N=C/c2cccc([N+](=O)[O-])c2)cc1,nt,-1.2,nt,nt,nt,nt
C/C(=N\NC(=O)C1CCCN(S(=O)(=O)c2ccccc2)C1)c1ccccn1 (centres undefined),4.7,-3.8,2.1,0.8,-0.1,46.4*
CCOC(=O)/C=C(\C)Sc1cc(O)c2ccccc2c1O,1.0,33.7*,nt,0.2,-0.3,nt
O=C(CSc1nnc(CNC(=O)c2ccco2)o1)Nc1ccccc1C(F)(F)F,nt,-1.8,nt,nt,nt,nt
O=C(NC1CCCCCCC1)c1cc(COc2ccc3ncccc3c2)on1,0.4,2.3,3.7,39.1*,6.7,3.9
N#C/C(=C\c1cccc(O)c1)C(=O)Nc1ccc2c(c1)OCCO2,-0.1,-1.1,nt,2.3,-3.2,nt
CC1=NN(C(=O)c2ccccc2F)C(O)(c2ccc(Cl)cc2)C1 (centres undefined),nt,10.6,nt,nt,nt,nt
O=C(c1ccc2c(=O)n3c(nc2c1)CCCCC3)N1CCN(c2ccc(Cl)cc2)CC1,nt,5.4,nt,nt,nt,nt
Oc1ccc(CN2CCc3ccccc3C2)c2cccnc12,0.5,5.6,1.7,76.7*,75.3*,86.8*
CC1=CC2=NC(=O)/C(=C\c3ccc(-c4cccc(Cl)c4)o3)C(=N)N2O1,119.2*,0.3,20.1*,12.6,4.0,-2.5
O=C1NCCN(Cc2cccc(Oc3ccccc3)c2)C1CC(=O)N1CCCO1 (centres undefined),-2.8,-1.2,2.4,8.5,3.1,-7.4
COCCN(C(=S)Nc1ccc(C)cc1)C(C)c1cccnc1 (centres undefined),-0.3,-0.1,4.2,3.0,-0.6,-6.3

# Screening results deposited in PubChem BioAssay by several laboratories.
